Data reported in ChEMBL document CHEMBL3525991, “Metabolic transformation of antitumor acridinone C-1305 but not C-1311 via selective cellular expression of UGT1A10 increases cytotoxic response: implications for clinical use” (Drug Metab Dispos, 2013).
pIC50: −log10 of the molar value. The source made the active and inactive calls. The rule behind the calls is not given here.

Assays:
[1] = Cytotoxicity against human KB3 cells expressing pcDNA3.1 assessed as decrease in cell viability after 72 hrs by MTT assay; assay type: functional, cell-based; conditions: KB3, 72 h
Summary of the method: (§1)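 KB-3 cells electroporated with 5 μg plasmid (UGT1A10-pcDNA3.1, UGT2B4-pIRES or empty pcDNA3.1), cotransfected with GFP (140 V, 250 μF). Used 24 h later at 2000/well. Next day, drug up to 10 μM in 0.1% DMSO for 72 h. MTT read at 540 nm after 4 h. Triplicates, relative to vehicle. IC50 is 50% of control absorbance.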

[2] = Cytotoxicity against human KB3 cells expressing human UGT2B4 assessed as decrease in cell viability after 72 hrs by MTT assay; assay type: functional, cell-based; conditions: KB3, 72 h; summary of the method: as §1
[3] = Cell cycle arrest in human KB3 cells assessed as distribution at S phase at 8 uM after 24 hrs by propidium iodide staining-based FACS flow cytometric analysis; assay type: functional
[4] = Cell cycle arrest in human KB3 cells assessed as distribution at G2/M phase at 8 uM after 24 hrs by propidium iodide staining-based FACS flow cytometric analysis; assay type: functional
[5] = Cell cycle arrest in human KB3 cells assessed as reduction of cells at G1 phase at 8 uM after 24 hrs by propidium iodide staining-based FACS flow cytometric analysis; assay type: functional
[6] = Cell cycle arrest in human KB3 cells assessed as distribution at G2 phase at 8 uM after 48 to 72 hrs by propidium iodide staining-based FACS flow cytometric analysis; assay type: functional
[7] = Cell cycle arrest in human KB3 cells assessed as distribution at M phase at 8 uM after 48 to 72 hrs by propidium iodide staining-based FACS flow cytometric analysis; assay type: functional
[8] = Cell cycle arrest in human KB3 cells assessed as distribution at subG1 DNA content at 8 uM after 72 hrs by propidium iodide staining-based FACS flow cytometric analysis (reference value: 3.4%); assay type: functional
[9] = Cell cycle arrest in human KB3 cells overexpressing human UGT1A10 assessed as distribution at subG1 DNA content at 8 uM after 24 hrs by propidium iodide staining-based FACS flow cytometric analysis (reference value: 3.4%); assay type: functional; conditions: in the assay text read “72 hrs” for “24 hrs”
Summary of the method: (§2)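 KB-3 cells were electroporated with a UGT1A10 expression plasmid (140 V, 250 μF), co-transfected with GFP, and used 24 h later. At 80% confluence they received 8 μM or 3 μM compound, or 0.1% DMSO, for 24–72 h. Cells were fixed in ice-cold 70% ethanol, stained with PI/RNase for 30 min in the dark, and analysed by flow cytometry for DNA content; at least two experiments.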

[10] = biological target: T1, UDP-glucuronosyltransferase 1A10 (Homo sapiens, UniProt Q9HAW8); assay: Drug metabolism in human KB3 cells overexpressing human UGT1A10 assessed as enzyme-mediated metabolites formation at 30 uM for 24 to 72 hrs by HPLC analysis and electrospray ionization-mass spectrometry; assay type: ADME, cell-based; conditions: kb3, 30 µM
T1 sequence (Q9HAW8 whole entry): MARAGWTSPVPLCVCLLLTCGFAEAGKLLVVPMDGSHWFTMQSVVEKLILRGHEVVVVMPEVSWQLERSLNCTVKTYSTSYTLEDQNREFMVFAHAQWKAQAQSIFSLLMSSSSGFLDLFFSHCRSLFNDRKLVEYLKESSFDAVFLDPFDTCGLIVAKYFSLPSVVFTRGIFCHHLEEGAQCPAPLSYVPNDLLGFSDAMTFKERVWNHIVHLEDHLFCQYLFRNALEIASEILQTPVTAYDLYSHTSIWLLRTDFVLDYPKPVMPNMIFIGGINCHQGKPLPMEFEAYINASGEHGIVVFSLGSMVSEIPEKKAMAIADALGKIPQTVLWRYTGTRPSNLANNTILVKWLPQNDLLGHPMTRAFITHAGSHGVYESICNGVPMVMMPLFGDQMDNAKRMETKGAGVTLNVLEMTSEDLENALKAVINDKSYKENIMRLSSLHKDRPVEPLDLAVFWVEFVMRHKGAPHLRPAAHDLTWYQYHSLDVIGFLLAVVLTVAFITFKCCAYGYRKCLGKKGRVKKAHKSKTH
Summary of the method: (§3)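 Untransfected KB-3, or cells electroporated 24 h earlier with UGT1A10 or UGT2B4 plasmid, grown to 80% confluence and treated with 30 μM drug for 24, 48 or 72 h. Cells plus medium collected, washed, sonicated in ice-cold 60% methanol. Reverse-phase HPLC at 1 ml/min in 50 mM ammonium formate pH 3.2, with a 15–80% methanol gradient over 25 min, then to 100%. Positive-ion ESI-MS.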

[11] = Cell cycle arrest in human KB3 cells overexpressing human UGT1A10 assessed as accumulation of cells with 4N DNA content at 8 uM after 24 to 72 hrs by propidium iodide staining-based FACS flow cytometric analysis; assay type: functional; summary of the method: as §2
[12] = Drug metabolism in human KB3 cells assessed as retention time at 30 uM for 24 to 72 hrs by HPLC analysis; assay type: ADME, cell-based; conditions: kb3, 30 µM; summary of the method: as §3
[13] = biological target: T1, UDP-glucuronosyltransferase 1A10; assay: Drug metabolism in human KB3 cells overexpressing human UGT1A10 assessed as enzyme-mediated metabolites formation at 30 uM for 24 to 72 hrs by HPLC analysis; assay type: ADME, cell-based; conditions: kb3, 30 µM; summary of the method: as §3
[14] = biological target: T2, UDP-glucuronosyltransferase 2B4 (Homo sapiens, UniProt P06133); assay: Drug metabolism in human KB3 cells overexpressing human UGT2B4 assessed as enzyme-mediated metabolites formation at 30 uM for 24 to 72 hrs by HPLC analysis; assay type: ADME, cell-based; conditions: kb3, 30 µM; summary of the method: as §3
T2 sequence (P06133 whole entry): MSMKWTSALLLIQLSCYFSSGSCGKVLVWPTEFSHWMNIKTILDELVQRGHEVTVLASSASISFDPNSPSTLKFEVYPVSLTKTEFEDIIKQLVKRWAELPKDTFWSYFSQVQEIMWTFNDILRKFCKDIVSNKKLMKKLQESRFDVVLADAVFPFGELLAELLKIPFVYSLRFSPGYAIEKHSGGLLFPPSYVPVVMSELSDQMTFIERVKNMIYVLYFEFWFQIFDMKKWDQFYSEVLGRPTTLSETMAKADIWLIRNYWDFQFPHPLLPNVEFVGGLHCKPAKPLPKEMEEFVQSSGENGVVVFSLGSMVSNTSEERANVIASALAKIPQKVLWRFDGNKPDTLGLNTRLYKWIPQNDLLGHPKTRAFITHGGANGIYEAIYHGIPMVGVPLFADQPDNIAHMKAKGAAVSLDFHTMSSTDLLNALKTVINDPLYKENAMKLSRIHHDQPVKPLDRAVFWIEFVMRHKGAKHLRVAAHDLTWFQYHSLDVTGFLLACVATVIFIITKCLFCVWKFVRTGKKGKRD

[15] = Cytotoxicity against human KB3 cells assessed as decrease in cell viability after 72 hrs by MTT assay; assay type: functional, cell-based; conditions: KB3, 72 h
Summary of the method: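 KB-3 (HeLa variant) cells, untransfected, in DMEM with 10% FBS at 37 °C, 5% CO2, seeded 2000/well. Next day, drug added at concentrations up to 10 μM, final 0.1% DMSO; vehicle controls. MTT read at 540 nm after 4 h, following DMSO solubilisation. Triplicate points, relative to vehicle. IC50 is the concentration giving 50% of control absorbance. Repeated independently.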

[16] = Cytotoxicity against human KB3 cells expressing human UGT1A10 assessed as decrease in cell viability after 72 hrs by MTT assay; assay type: functional, cell-based; conditions: KB3, 72 h; summary of the method: as §1
[17] = Cell cycle arrest in human KB3 cells assessed as distribution at S phase at 3 uM after 24 hrs by propidium iodide staining-based FACS flow cytometric analysis; assay type: functional
[18] = Cell cycle arrest in human KB3 cells assessed as distribution at G2 phase at 3 uM after 24 hrs by propidium iodide staining-based FACS flow cytometric analysis; assay type: functional
[19] = Cell cycle arrest in human KB3 cells assessed as distribution at M phase at 3 uM after 24 hrs by propidium iodide staining-based FACS flow cytometric analysis; assay type: functional
[20] = Cell cycle arrest in human KB3 cells overexpressing human UGT1A10 assessed as distribution at subG1 DNA content at 3 uM after 24 hrs by propidium iodide staining-based FACS flow cytometric analysis (reference value: 3.4%); assay type: functional; conditions: in the assay text read “72 hrs” for “24 hrs”; summary of the method: as §2
[21] = Cell cycle arrest in human KB3 cells overexpressing human UGT1A10 assessed as accumulation of cells with 4N DNA content at 3 uM after 24 to 72 hrs by propidium iodide staining-based FACS flow cytometric analysis; assay type: functional; summary of the method: as §2
[22] = Cell cycle arrest in human KB3 cells assessed as distribution at subG1 DNA content at 3 uM after 72 hrs by propidium iodide staining-based FACS flow cytometric analysis (reference value: 3.4%)

| Structure (SMILES) | pIC50 [1] | pIC50 [2] | Drug metabolism [10] | Retention_time [12] [min] | Drug metabolism [13] | Drug metabolism [14] | pIC50 [15] | pIC50 [16] | also measured |
| --- | --- | --- | --- | --- | --- | --- | --- | --- | --- |
| CN(C)CCCNc1ccc2nnn3c4ccc(O)cc4c(=O)c1c23.Cl | 6.59 | 6.58 | metabolite_detected | 18 | metabolite_detected | metabolite_not_detected | 6.58 | 6.74 | Activity [3]: Active; Activity [4]: Active; Activity [5]: Active; Activity [6]: Active; Activity [7]: Active; Activity [8]: 18.7%; Activity [9]: 37.2%; Activity [11]: Active |
| CCN(CC)CCNc1ccc2ncn3c4ccc(O)cc4c(=O)c1c23.Cl | 6.99 | 6.95 | metabolite_detected | 15 | metabolite_detected | metabolite_not_detected | 6.97 | 6.88 | Activity [17]: Active; Activity [18]: Active; Activity [19]: Active; Activity [20]: 22.4%; Activity [21]: Active; Activity [22]: 16.9% |
